Source: ChEMBL document CHEMBL1129514 (J Med Chem, 1996)
Values joined by “and” are separate entries in the source; they are usually repeats but may differ in a detail not shown here. Equal values may be shown once.

How the values were obtained:
Rattus norvegicus [1] = test: Compound was tested for the induction of behavioral syndrome (forepaw treading) in rats at a dose of 10 mg/kg; type: functional
In short: (§1)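 Male Wistar rats (220-260 g), reserpine 1 mg/kg sc 18 h before test; compound as fresh aqueous solution ip, rats placed in cages 5 min beforehand. 45-s observation sessions began 3 min after injection, repeated every 3 min over five periods; forepaw treading and flat body posture scored 0 (absent) to 3 (intense). 6-8 rats/dose; mean ± SEM, Dunnett's test.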

Rattus norvegicus [2] = test: Compound was tested for the induction of lower lip retraction in rats at a dose of 2.5 mg/kg; type: functional
In short: (§2)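 Male Wistar rats (220-260 g), compound ip as fresh aqueous solution, 6-8 animals/dose, each used once. Rats caged individually; lower lip retraction scored at 15, 30 and 45 min post-injection: 0 incisors not visible, 0.5 partly, 1 completely visible. Mean ± SEM score; Dunnett's test vs vehicle.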

Rattus norvegicus [3] = test: Compound was tested for the induction of behavioral syndrome(flat body posture) in rats at a dose of 5 mg/kg; type: functional; in short: as §1
Rattus norvegicus [4] = test: Compound was tested for the induction of behavioral syndrome (forepaw treading) in rats at a dose of 5 mg/kg; type: functional; in short: as §1
Rattus norvegicus [5] = test: Effect on the 8-OH-DPAT-Induced Behavior(flat body posture) in Reserpine Pretreated Rats at a dose of 5 mg/kg; type: functional
In short: (§3)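 Reserpinized male Wistar rats (reserpine 1 mg/kg sc, 18 h prior); compound ip 15 min before 8-OH-DPAT 5 mg/kg ip, fresh aqueous solutions. Observations began 3 min after 8-OH-DPAT, repeated every 3 min for 15 min; flat body posture ranked 0-3. 6-8 rats/dose; mean ± SEM, Dunnett's test vs vehicle + 8-OH-DPAT.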

Rattus norvegicus [6] = test: Effect on the 8-OH-DPAT-Induced Behavior(flat body posture) in Reserpine Pretreated Rats at a dose of 10 mg/kg; type: functional; in short: as §3
Rattus norvegicus [7] = test: Compound was tested for the induction of lower lip retraction in rats at a dose of 1.25 mg/kg; type: functional; in short: as §2
Rattus norvegicus [8] = test: Compound was tested for the induction of lower lip retraction in rats at a dose of 5 mg/kg; type: functional; in short: as §2
Rattus norvegicus [9] = test: Compound was tested for the induction of behavioral syndrome(flat body posture) in rats at a dose of 10 mg/kg; type: functional; in short: as §1
[10] = molecular target: T1, 5-hydroxytryptamine receptor 1A (Rattus norvegicus, UniProt P19327); test: Binding affinity towards 5-hydroxytryptamine 1A receptor in the rat brain (hippocampus) using [3H]8-OH-DPAT; type: tissue-based
T1 sequence (P19327 whole entry): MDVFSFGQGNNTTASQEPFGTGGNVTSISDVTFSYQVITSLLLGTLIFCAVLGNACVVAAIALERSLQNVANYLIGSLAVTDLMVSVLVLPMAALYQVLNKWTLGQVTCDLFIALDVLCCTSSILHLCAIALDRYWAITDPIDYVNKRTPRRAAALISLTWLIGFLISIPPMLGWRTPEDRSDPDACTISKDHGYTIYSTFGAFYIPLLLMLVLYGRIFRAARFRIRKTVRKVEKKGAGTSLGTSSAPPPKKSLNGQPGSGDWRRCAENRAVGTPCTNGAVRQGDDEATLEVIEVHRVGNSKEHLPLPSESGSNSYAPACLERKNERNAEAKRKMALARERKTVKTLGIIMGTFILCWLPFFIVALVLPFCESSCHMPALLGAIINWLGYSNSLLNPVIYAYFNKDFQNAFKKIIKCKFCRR
In short: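 Rat hippocampal membranes; competition binding against [3H]-8-OH-DPAT (190 Ci/mmol) using 10-14 drug concentrations, each run in triplicate. Ki derived from at least three independent competition experiments. Remaining conditions follow a previously published procedure.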

O=C1CC2(CCCC2)CC(=O)N1CCCCN1CCN(c2ncccn2)CC1 [BUSPIRONE]
Behavioral score (Rattus norvegicus [1]): 0.6 | LLR score (Rattus norvegicus [2]): 2.3 | Behavioral score (Rattus norvegicus [3]): 6.8 | Behavioral score (Rattus norvegicus [4]): 0.2 | Behavioral score (Rattus norvegicus [5]): 14.3 and 5 | Behavioral score (Rattus norvegicus [6]): 9.5 and 3.7 | LLR score (Rattus norvegicus [7]): 1.6 | LLR score (Rattus norvegicus [8]): 2.4 | Behavioral score (Rattus norvegicus [9]): 6.4

O=C1CC2(CCCC2)CC(=O)N1CCN1CCc2ccccc2C1
Ki [10]: 1.33 µM

c1ccc2c(c1)CCNC2 [1,2,3,4-TETRAHYDROISOQUINOLINE]
Ki [10]: > 50 µM

O=C1c2ccccc2C(=O)N1CCCCN1CCc2ccccc2C1
Ki [10]: 0.14 µM

O=C1c2ccccc2C(=O)N1CCN1CCc2ccccc2C1
Ki [10]: 41.3 µM

O=C1CC2(CCCC2)CC(=O)N1CCCCN1CCc2ccccc2C1
Behavioral score (Rattus norvegicus [1]): 2.7 | LLR score (Rattus norvegicus [2]): 1.9 | Behavioral score (Rattus norvegicus [3]): 7.8 | Ki [10]: 0.005 µM | Behavioral score (Rattus norvegicus [4]): 2 | Behavioral score (Rattus norvegicus [5]): 14.5 and 8.9 | Behavioral score (Rattus norvegicus [6]): 13.7 and 7.8 | LLR score (Rattus norvegicus [7]): 1.2 | LLR score (Rattus norvegicus [8]): 2.5 | Behavioral score (Rattus norvegicus [9]): 11
